{"source": "ChEMBL document CHEMBL2407047", "about": "“Molecular design, synthesis and biological evaluation of 1,4-dihydro-4-oxoquinoline ribonucleosides as TcGAPDH inhibitors with trypanocidal activity” (Bioorg Med Chem Lett, 2013)", "key": {"[1]": {"compound": "COc1ccc2c(=O)c(C(=O)O)cn([C@@H]3O[C@H](CO)[C@@H](O)[C@H]3O)c2c1", "test": "(§1) Competitive inhibition of Trypanosoma cruzi glycosomal GAPDH assessed as increase in NAD+ Km by ITC method", "method_in_brief": "(§2)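 Enzyme assays were run by isothermal titration calorimetry (ITC), probing the GAPDH NAD+ cosubstrate site and the active site. Affinity is reported as apparent Ki. Mode of inhibition was judged from how NAD+ and G3P KM and Vmax respond. Kinetic models were compared by second-order Akaike's information criterion.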"}, "[2]": {"compound": "COc1ccc2c(c1)c(=O)c(C(=O)O)cn2[C@@H]1O[C@H](CO)[C@@H](O)[C@H]1O", "test": "as §1", "method_in_brief": "as §2"}, "[3]": {"compound": "Cc1ccc2c(=O)c(C(=O)O)cn([C@@H]3O[C@H](CO)[C@@H](O)[C@H]3O)c2c1", "test": "as §1", "method_in_brief": "as §2"}, "[4]": {"compound": "Cc1ccc2c(c1)c(=O)c(C(=O)O)cn2[C@@H]1O[C@H](CO)[C@@H](O)[C@H]1O", "test": "as §1", "method_in_brief": "as §2"}, "[5]": {"compound": "O=C(O)c1cn([C@@H]2O[C@H](CO)[C@@H](O)[C@H]2O)c2cc(Br)ccc2c1=O", "test": "as §1", "method_in_brief": "as §2"}, "[6]": {"compound": "O=C(O)c1cn([C@@H]2O[C@H](CO)[C@@H](O)[C@H]2O)c2ccc(Br)cc2c1=O", "test": "as §1", "method_in_brief": "as §2"}, "[7]": {"compound": "O=C(O)c1cn([C@@H]2O[C@H](CO)[C@@H](O)[C@H]2O)c2ccc(Cl)cc2c1=O", "test": "as §1", "method_in_brief": "as §2"}}, "data": [{"protein": "Glyceraldehyde-3-phosphate dehydrogenase, glycosomal (Trypanosoma cruzi), P22513 (protein) MPIKVGINGFGRIGRMVFQALCEDGLLGTEIDVVAVVDMNTDAEYFAYQMRYDTVHGKFKYEVTTTKSSPSVAKDDTLVVNGHRILCVKAQRNPADLPWGKLGVEYVIESTGLFTAKAAAEGHLRGGARKVVISAPASGGAKTLVMGVNHHEYNPSEHHVVSNASCTTNCLAPIVHVLVKEGFGVQTGLMTTIHSYTATQKTVDGVSVKDWRGGRAAAVNIIPSTTGAAKAVGMVIPSTQGKLTGMSFRVPTPDVSVVDLTFTAARDTSIQEIDAALKRASKTYMKGILGYTDEELVSADFINDNRSSIYDSKATLQNNLPKERRFFKIVSWYDNEWGYSHRVVDLVRHMASKDRSARL", "values": [{"measurement": "Km", "setting": "[1]", "value": 67.7, "unit": "µM"}, {"measurement": "Km", "setting": "[2]", "value": 47, "unit": "µM"}, {"measurement": "Km", "setting": "[3]", "value": 46.9, "unit": "µM"}, {"measurement": "Km", "setting": "[4]", "value": 48.5, "unit": "µM"}, {"measurement": "Km", "setting": "[5]", "value": 50, "unit": "µM"}, {"measurement": "Km", "setting": "[6]", "value": 62.6, "unit": "µM"}, {"measurement": "Km", "setting": "[7]", "value": 63.4, "unit": "µM"}]}]}
